Laboratory results as given in ChEMBL document CHEMBL1151684, “Synthesis and antitumoral activity of novel 3-(2-substituted-1,3,4-oxadiazol-5-yl) and 3-(5-substituted-1,2,4-triazol-3-yl) beta-carboline derivatives” (2008).

Legend:
Format in all cases: functional
OVCAR = test: Growth inhibition of human OVCAR cells after 48 hrs by sulforhodamine B assay
How it was run: (§1)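 Sulforhodamine B colorimetric assay following the NCI standard protocol, with doxorubicin as positive control. Each compound was tested at four concentrations in 10-fold dilutions (0.25 to 250). GI50, the concentration giving 50% growth reduction versus untreated control cells, was derived from dose–response curves.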

K562 = test: Growth inhibition of human K-562 cells after 48 hrs by sulforhodamine B assay; settings: K562, 48 h; how it was run: as §1
UACC-62 = test: Growth inhibition of human UACC-62 cells after 48 hrs by sulforhodamine B assay; settings: UACC-62, 48 h; how it was run: as §1
[1] = Growth inhibition of human NCI-460 cells after 48 hrs by sulforhodamine B assay; settings: NCI-460, 48 h; how it was run: as §1
MCF7 = test: Growth inhibition of human MCF7 cells after 48 hrs by sulforhodamine B assay; settings: MCF7, 48 h; how it was run: as §1
HT-29 = test: Growth inhibition of human HT-29 cells after 48 hrs by sulforhodamine B assay; settings: HT-29, 48 h; how it was run: as §1
786-0 = test: Growth inhibition of human 786-0 cells after 48 hrs by sulforhodamine B assay; settings: 786-0, 48 h; for CC50: read-out: LC50 (the source's name); how it was run: as §1
[2] = Growth inhibition of human PCO3 cells after 48 hrs by sulforhodamine B assay; settings: PCO3, 48 h; how it was run: as §1

| SMILES | GI50 (OVCAR) [µM] | TGI (OVCAR) [µM] | GI50 (K562) [µM] | LC50 (concentration causing 50% net cell kill) (K562) [µM] | TGI (K562) [µM] | GI50 (UACC-62) [µM] | TGI (UACC-62) [µM] | GI50 [1] [µM] | TGI [1] [µM] | GI50 (MCF7) [µM] | TGI (MCF7) [µM] | GI50 (HT-29) [µM] | TGI (HT-29) [µM] | GI50 (786-0) [µM] | TGI (786-0) [µM] | GI50 [2] [µM] | TGI [2] [µM] | LC50 (concentration for 50% net cell kill) [1] [µM] | LC50 (concentration killing 50% of cells) (MCF7) [µM] | LC50 (concentration killing 50% of cells) [2] [µM] | further results |
| --- | --- | --- | --- | --- | --- | --- | --- | --- | --- | --- | --- | --- | --- | --- | --- | --- | --- | --- | --- | --- | --- |
| S=c1[nH]nc(-c2cc3c([nH]c4ccccc43)c(-c3ccccc3Cl)n2)o1 | 45.9 | > 100 | 20.3 | > 100 | 74 | 18.1 | 80.1 | 20.8 | > 100 | 26.9 | > 100 | 17.4 | > 100 | 27.9 | > 100 | 21.4 | > 100 |  |  |  | LC50 (concentration killing 50% of cells, NCI protocol) (UACC-62): > 100 µM |
| CSc1nnc(-c2cc3c([nH]c4ccccc43)c(-c3ccccc3Cl)n2)o1 | 0.01 | 0.1 | 0.17 | > 100 | 68.4 | 15.2 | > 100 | 1.64 | 4.2 | 16.8 | 51.9 | 8.02 | 99.6 | 48.6 | > 100 | 1.03 | 3.8 | > 100 | > 100 | 73.5 | LC50 (concentration killing 50% of the cells, NCI protocol) (OVCAR): 10.1 µM; LC50 (concentration killing 50% of the cells present at the start) (HT-29): > 100 µM |
| Oc1ccc(-c2nc(-c3n[nH]c(=S)o3)cc3c2[nH]c2ccccc23)cc1 | > 100 | > 100 | 21.5 | > 100 | 87 | > 100 | > 100 | > 100 | > 100 | 88.7 | > 100 | > 100 | > 100 | 94.9 | > 100 | 81.1 | > 100 |  |  |  |  |
| S=c1[nH]nc(-c2cc3c([nH]c4ccccc43)c(-c3ccccc3)n2)o1 | 31.8 | > 100 | 15.3 | > 100 | 54.4 | > 100 | > 100 | 20.6 | > 100 | 25.5 | > 100 | 25.5 | > 100 | 27.9 | > 100 | 25.5 | > 100 |  |  |  |  |
| CN(C)c1ccc(-c2nc(-c3n[nH]c(=S)n3N)cc3c2[nH]c2ccccc23)cc1 | > 100 | > 100 | > 100 |  | > 100 | 50.4 | > 100 | 0.2 | 71.8 | > 100 | > 100 | > 100 | > 100 | 0.97 | 80 | > 100 | > 100 | > 100 |  |  | CC50 (786-0): > 100 µM |
| COc1ccc(-c2nc(-c3n[nH]c(=S)o3)cc3c2[nH]c2ccccc23)cc1 | > 100 | > 100 | 26.4 |  | > 100 | 16.8 | 47.2 | 9.2 | > 100 | 24.9 | 97 | 20.3 | 55.3 | 31.6 | > 100 | 17.3 | 41.1 |  | > 100 | > 100 | LC50 (concentration killing 50% of cells, NCI protocol) (UACC-62): > 100 µM; LC50 (concentration killing 50% of the cells present at the start) (HT-29): > 100 µM |
| Nn1c(-c2cc3c([nH]c4ccccc43)c(-c3ccccc3)n2)n[nH]c1=S | 12 | 25.3 | 9.93 |  | > 100 | 24.3 | > 100 | 1.59 | 54.7 | 15 | 32.5 | 15 | 86.9 | 10.9 | 49.4 | 10.9 | 30.6 | > 100 | > 100 | > 100 | LC50 (concentration killing 50% of the cells, NCI protocol) (OVCAR): 52.5 µM; CC50 (786-0): > 100 µM |
| Nn1c(-c2cc3c([nH]c4ccccc43)c(-c3ccc(O)cc3)n2)n[nH]c1=S | 27.5 | 98.4 | 29.9 |  | > 100 | 22.5 | > 100 | 0.15 | 12.2 | 61.2 | > 100 | 34 | > 100 | 0.26 | 94.1 | 25.5 | > 100 |  |  |  | LC50 (concentration killing 50% of the cells, NCI protocol) (OVCAR): > 100 µM; CC50 (786-0): > 100 µM |
| COc1ccc(-c2nc(-c3nnc(SC)o3)cc3c2[nH]c2ccccc23)cc1 | 2.13 | > 100 | 0.18 |  | > 100 | 29.1 | > 100 | 1.28 | 56.6 | 31.2 | > 100 | > 100 | > 100 | > 100 | > 100 | > 100 | > 100 | > 100 |  |  |  |
| CSc1nnc(-c2cc3c([nH]c4ccccc43)c(-c3ccccc3)n2)n1N | > 100 |  | 2.04 |  |  | > 100 |  | > 100 |  | > 100 |  | > 100 |  | > 100 |  | > 100 |  |  |  |  |  |
| CSc1nnc(-c2cc3c([nH]c4ccccc43)c(-c3ccc(N(C)C)cc3)n2)o1 | > 100 |  | > 100 |  |  | > 100 |  | > 100 |  | > 100 |  | 87.4 |  | > 100 |  | 92.6 |  |  |  |  |  |
| CN(C)c1ccc(-c2nc(-c3n[nH]c(=S)[nH]3)cc3c2[nH]c2ccccc23)cc1 | 1.09 | 7.28 | 11.1 |  | > 100 | 1.74 | > 100 | 0.06 | 8.96 | 8.63 | 37 | 8.63 | 51.5 | 0.04 | 1.24 | 1.37 | 6.68 | > 100 | > 100 | > 100 | LC50 (concentration killing 50% of the cells, NCI protocol) (OVCAR): 47.9 µM; CC50 (786-0): 37.3 µM |
| Oc1ccc(-c2nc(-c3n[nH]c(=S)[nH]3)cc3c2[nH]c2ccccc23)cc1 | 6.41 | > 100 | > 100 |  | > 100 | 10.6 | > 100 | 6.69 | > 100 | 19.8 | > 100 | 46.2 | > 100 | 0.17 | 23.8 | 0.5 | 40.7 |  |  | > 100 | CC50 (786-0): > 100 µM |
| COc1cc(-c2nc(-c3nnc(SC)o3)cc3c2[nH]c2ccccc23)ccc1O | 16.4 | 59.8 | 22.6 |  | > 100 | 17.8 | 48.6 | 4.82 | > 100 | 12.7 | 28.1 | 7.31 | 39.4 | 15.3 | 36.3 | 7.53 | 39.4 |  | 61.2 | > 100 | LC50 (concentration killing 50% of cells, NCI protocol) (UACC-62): > 100 µM; LC50 (concentration killing 50% of the cells present at the start) (HT-29): > 100 µM; CC50 (786-0): > 100 µM |
| CSc1nnc(-c2cc3c([nH]c4ccccc43)c(-c3cccc([N+](=O)[O-])c3)n2)o1 | 21.3 | > 100 | 21.3 | > 100 | 81.5 | 16.4 | 69.4 | 24.5 | 99.2 | 79.8 | > 100 | 68.1 | > 100 | > 100 | > 100 | 44.2 | > 100 | > 100 |  |  | LC50 (concentration killing 50% of cells, NCI protocol) (UACC-62): > 100 µM |
| COc1ccc(-c2nc(-c3n[nH]c(=S)[nH]3)cc3c2[nH]c2ccccc23)cc1 | > 100 |  | > 100 |  |  | 66.8 |  | 0.1 |  | > 100 |  | > 100 |  | 7.48 |  | > 100 |  |  |  |  |  |
| CSc1nnc(-c2cc3c([nH]c4ccccc43)c(-c3ccccc3)n2)o1 | 0.01 | 0.1 | 0.43 | 74.7 | 10.4 | 99.5 | > 100 | 3.42 | 74.7 | 12.2 | 31.3 | 16.2 | > 100 | 32 | > 100 | 23.6 | 86.6 | > 100 | > 100 | > 100 | LC50 (concentration killing 50% of the cells, NCI protocol) (OVCAR): 1.6 µM |
